Laboratory results reported in PMC9071996 (RSC Advances, 2019).

Experiments:
Assay type in all cases: cell-based
MDA-MB-231 cells = experiment: MTS cytotoxicity assay, MDA-MB-231; conditions: Homo sapiens, MDA-MB-231, 72 h, read-out: IC50 (μM) MBA-MD-231
Outline: (§1)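 MTS viability assay in A549, MDA-MB-231 and RPMI-8226 human cancer cells. All compounds were first screened at 10 and 50 μM. Compounds that crossed a set viability threshold in this screen went on to IC50 determination.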

RPMI-8226 cells = experiment: MTS cytotoxicity assay, RPMI-8226; conditions: Homo sapiens, RPMI-8226, 72 h, read-out: IC50 (μM) RPMI-8226
Outline: as §1

A549 cells = experiment: MTS cytotoxicity assay, A549; conditions: Homo sapiens, A549, 72 h, read-out: IC50 (μM) A549
Outline: as §1

GES-1 cells = experiment: MTS cytotoxicity assay, normal GES-1 cells; conditions: Homo sapiens, GES1, 72 h, read-out: IC50 (μM) GES-1

Question: For `CC12CCC(c3c(-c4ccc([N+](=O)[O-])cc4)nc(N)nc31)C2(C)C` (stereo not drawn) [Compound 3w, 8,9,9-Trimethyl-4-(4-nitrophenyl)-5,6,7,8-tetrahydro-5,8-methanoquinazolin-2-amine], which IC50 (MDA-MB-231 cells) is on record?
Answer: 6.21 ± 0.14 µM

Question: And the IC50 (RPMI-8226 cells)?
Answer: 9.58 ± 0.11 µM

Question: And the IC50 (A549 cells)?
Answer: 10.84 ± 0.09 µM

Question: What about the IC50 (GES-1 cells) of the same molecule?
Answer: > 50 µM

Question: With `CC12CCC(c3c(-c4cccc(F)c4)nc(N)nc31)C2(C)C` (stereo not drawn) [Compound 3b, 4-(3-Fluorophenyl)-8,9,9-trimethyl-5,6,7,8-tetrahydro-5,8-methanoquinazolin-2-amine] as the molecule, how does the IC50 (MDA-MB-231 cells) read?
Answer: 28.56 ± 0.26 µM

Question: And the IC50 (RPMI-8226 cells)?
Answer: > 50 µM

Question: What about the IC50 (A549 cells) of the same molecule?
Answer: 24.35 ± 0.01 µM

Question: What about the IC50 (GES-1 cells) of the same molecule?
Answer: > 50 µM

Question: Which results are given for `Cc1cccc(-c2nc(N)nc3c2C2CCC3(C)C2(C)C)c1` (stereo not drawn) [Compound 3k, 8,9,9-Trimethyl-4-(m-tolyl)-5,6,7,8-tetrahydro-5,8-methanoquinazolin-2-amine]?
Answer: IC50 (MDA-MB-231 cells): 20 ± 0.09 µM; IC50 (RPMI-8226 cells): > 50 µM; IC50 (A549 cells): 18 ± 0.18 µM; IC50 (GES-1 cells): > 50 µM

Question: For `CC12CCC(c3c(-c4ccccc4Br)nc(N)nc31)C2(C)C` (stereo not drawn) [Compound 3g, 4-(2-Bromophenyl)-8,9,9-trimethyl-5,6,7,8-tetrahydro-5,8-methanoquinazolin-2-amine], which IC50 (MDA-MB-231 cells) is on record?
Answer: 18.3 ± 0.26 µM

Question: And the IC50 (RPMI-8226 cells)?
Answer: > 50 µM

Question: What about the IC50 (A549 cells) of the same molecule?
Answer: 23.32 ± 0.03 µM

Question: And the IC50 (GES-1 cells)?
Answer: > 50 µM

Question: `CC12CCC(c3c(-c4ccc(F)cc4)nc(N)nc31)C2(C)C` (stereo not drawn) [Compound 3c, 4-(4-Fluorophenyl)-8,9,9-trimethyl-5,6,7,8-tetrahydro-5,8-methanoquinazolin-2-amine] was tested. Which IC50 (MDA-MB-231 cells) did it give?
Answer: 12.59 ± 0.04 µM

Question: And the IC50 (RPMI-8226 cells)?
Answer: 9.3 ± 0.34 µM

Question: What about the IC50 (A549 cells) of the same molecule?
Answer: 12.63 ± 0.02 µM

Question: And the IC50 (GES-1 cells)?
Answer: > 50 µM

Question: What does the source list for `CC12CCC(c3c(-c4cccnc4)nc(N)nc31)C2(C)C` (stereo not drawn) [Compound 3t, 8,9,9-Trimethyl-4-(pyridin-3-yl)-5,6,7,8-tetrahydro-5,8-methanoquinazolin-2-amine]?
Answer: IC50 (MDA-MB-231 cells): > 50 µM; IC50 (RPMI-8226 cells): > 50 µM; IC50 (A549 cells): > 50 µM; IC50 (GES-1 cells): > 50 µM

Question: `CC12CCC(c3c(-c4cccc(Cl)c4)nc(N)nc31)C2(C)C` (stereo not drawn) [Compound 3e, 4-(3-Chlorophenyl)-8,9,9-trimethyl-5,6,7,8-tetrahydro-5,8-methanoquinazolin-2-amine] was tested. Which IC50 (MDA-MB-231 cells) did it give?
Answer: 23.3 ± 0.44 µM

Question: What about the IC50 (RPMI-8226 cells) of the same molecule?
Answer: 10.4 ± 0.35 µM

Question: And the IC50 (A549 cells)?
Answer: 10.63 ± 0.09 µM

Question: And the IC50 (GES-1 cells)?
Answer: > 50 µM

Question: What does the source list for `CN(C)c1ccc(-c2nc(N)nc3c2C2CCC3(C)C2(C)C)cc1` (stereo not drawn) [Compound 3v, 4-(4-(Dimethylamino)phenyl)-8,9,9-trimethyl-5,6,7,8-tetrahydro-5,8-methanoquinazolin-2-amine]?
Answer: IC50 (MDA-MB-231 cells): > 50 µM; IC50 (RPMI-8226 cells): > 50 µM; IC50 (A549 cells): > 50 µM; IC50 (GES-1 cells): > 50 µM

Question: With `CC12CCC(c3c(-c4ccccc4)nc(N)nc31)C2(C)C` (stereo not drawn) [Compound 3x, 8,9,9-Trimethyl-4-phenyl-5,6,7,8-tetrahydro-5,8-methanoquinazolin-2-amine] as the molecule, how does the IC50 (MDA-MB-231 cells) read?
Answer: 29.88 ± 0.16 µM

Question: What about the IC50 (RPMI-8226 cells) of the same molecule?
Answer: > 50 µM

Question: What about the IC50 (A549 cells) of the same molecule?
Answer: > 50 µM

Question: And the IC50 (GES-1 cells)?
Answer: > 50 µM

Question: `CC12CCC(c3c(-c4ccccc4Cl)nc(N)nc31)C2(C)C` (stereo not drawn) [Compound 3d, 4-(2-Chlorophenyl)-8,9,9-trimethyl-5,6,7,8-tetrahydro-5,8-methanoquinazolin-2-amine] was tested. Which IC50 (MDA-MB-231 cells) did it give?
Answer: 25.5 ± 0.39 µM

Question: And the IC50 (RPMI-8226 cells)?
Answer: 11.4 ± 0.18 µM

Question: And the IC50 (A549 cells)?
Answer: 16.9 ± 0.5 µM

Question: What about the IC50 (GES-1 cells) of the same molecule?
Answer: > 50 µM

Question: Which IC50 (MDA-MB-231 cells) does the source give for `CC12CCC(c3c(-c4ccc(Br)cc4)nc(N)nc31)C2(C)C` (stereo not drawn) [Compound 3i, 4-(4-Bromophenyl)-8,9,9-trimethyl-5,6,7,8-tetrahydro-5,8-methanoquinazolin-2-amine] here?
Answer: 8.66 ± 0.17 µM

Question: And the IC50 (RPMI-8226 cells)?
Answer: 18.94 ± 0.08 µM

Question: What about the IC50 (A549 cells) of the same molecule?
Answer: 16.45 ± 0.04 µM

Question: And the IC50 (GES-1 cells)?
Answer: > 50 µM

Question: How did the IC50 (MDA-MB-231 cells) turn out when `COc1cc([C@@H]2c3cc4c(cc3[C@@H](O[C@@H]3O[C@@H]5CO[C@@H](C)O[C@H]5[C@H](O)[C@H]3O)[C@H]3COC(=O)[C@H]23)OCO4)cc(OC)c1O` [Etoposide, reference compound] was run?
Answer: 3.97 ± 0.45 µM

Question: What about the IC50 (RPMI-8226 cells) of the same molecule?
Answer: 1.92 ± 0.17 µM

Question: What about the IC50 (A549 cells) of the same molecule?
Answer: 10.9 ± 0.79 µM

Question: What about the IC50 (GES-1 cells) of the same molecule?
Answer: 8.89 ± 0.7 µM

Question: Which results are given for `Cc1ccc(-c2nc(N)nc3c2C2CCC3(C)C2(C)C)cc1` (stereo not drawn) [Compound 3l, 8,9,9-Trimethyl-4-(p-tolyl)-5,6,7,8-tetrahydro-5,8-methanoquinazolin-2-amine]?
Answer: IC50 (MDA-MB-231 cells): 15.68 ± 0.14 µM; IC50 (RPMI-8226 cells): 13.86 ± 0.09 µM; IC50 (A549 cells): 15.32 ± 0.09 µM; IC50 (GES-1 cells): > 50 µM

Question: What does the source list for `CC12CCC(c3c(-c4cccc(O)c4)nc(N)nc31)C2(C)C` (stereo not drawn) [Compound 3q, 3-(2-Amino-8,9,9-trimethyl-5,6,7,8-tetrahydro-5,8-methanoquinazolin-4-yl)phenol]?
Answer: IC50 (MDA-MB-231 cells): > 50 µM; IC50 (RPMI-8226 cells): > 50 µM; IC50 (A549 cells): > 50 µM; IC50 (GES-1 cells): > 50 µM

Question: Which results are given for `CC12CCC(c3c(-c4ccc(O)cc4)nc(N)nc31)C2(C)C` (stereo not drawn) [Compound 3r, 4-(2-Amino-8,9,9-trimethyl-5,6,7,8-tetrahydro-5,8-methanoquinazolin-4-yl)phenol]?
Answer: IC50 (MDA-MB-231 cells): > 50 µM; IC50 (RPMI-8226 cells): > 50 µM; IC50 (A549 cells): > 50 µM; IC50 (GES-1 cells): > 50 µM

Question: For `CC12CCC(c3c(-c4ccccn4)nc(N)nc31)C2(C)C` (stereo not drawn) [Compound 3s, 8,9,9-Trimethyl-4-(pyridin-2-yl)-5,6,7,8-tetrahydro-5,8-methanoquinazolin-2-amine], which IC50 (MDA-MB-231 cells) is on record?
Answer: > 50 µM

Question: What about the IC50 (RPMI-8226 cells) of the same molecule?
Answer: > 50 µM

Question: And the IC50 (A549 cells)?
Answer: > 50 µM

Question: And the IC50 (GES-1 cells)?
Answer: > 50 µM

Question: What does the source list for `CC12CCC(c3c(-c4ccccc4F)nc(N)nc31)C2(C)C` (stereo not drawn) [Compound 3a, 4-(2-Fluorophenyl)-8,9,9-trimethyl-5,6,7,8-tetrahydro-5,8-methanoquinazolin-2-amine]?
Answer: IC50 (MDA-MB-231 cells): 32.85 ± 0.31 µM; IC50 (RPMI-8226 cells): > 50 µM; IC50 (A549 cells): > 50 µM; IC50 (GES-1 cells): > 50 µM

Question: Which results are given for `CC12CCC(c3c(-c4ccccc4O)nc(N)nc31)C2(C)C` (stereo not drawn) [Compound 3p, 2-(2-Amino-8,9,9-trimethyl-5,6,7,8-tetrahydro-5,8-methanoquinazolin-4-yl)phenol]?
Answer: IC50 (MDA-MB-231 cells): 16.3 ± 0.26 µM; IC50 (RPMI-8226 cells): > 50 µM; IC50 (A549 cells): 14 ± 0.16 µM; IC50 (GES-1 cells): > 50 µM

Question: For `COc1cccc(-c2nc(N)nc3c2C2CCC3(C)C2(C)C)c1` (stereo not drawn) [Compound 3n, 4-(3-Methoxyphenyl)-8,9,9-trimethyl-5,6,7,8-tetrahydro-5,8-methanoquinazolin-2-amine], which IC50 (MDA-MB-231 cells) is on record?
Answer: > 50 µM

Question: And the IC50 (RPMI-8226 cells)?
Answer: > 50 µM

Question: And the IC50 (A549 cells)?
Answer: > 50 µM

Question: And the IC50 (GES-1 cells)?
Answer: > 50 µM

Question: How did the IC50 (MDA-MB-231 cells) turn out when `CC12CCC(c3c(-c4ccncc4)nc(N)nc31)C2(C)C` (stereo not drawn) [Compound 3u, 8,9,9-Trimethyl-4-(pyridin-4-yl)-5,6,7,8-tetrahydro-5,8-methanoquinazolin-2-amine] was run?
Answer: > 50 µM

Question: What about the IC50 (RPMI-8226 cells) of the same molecule?
Answer: > 50 µM

Question: And the IC50 (A549 cells)?
Answer: > 50 µM

Question: And the IC50 (GES-1 cells)?
Answer: > 50 µM

Question: `CC12CCC(c3c(-c4cccc(Br)c4)nc(N)nc31)C2(C)C` (stereo not drawn) [Compound 3h, 4-(3-Bromophenyl)-8,9,9-trimethyl-5,6,7,8-tetrahydro-5,8-methanoquinazolin-2-amine] was tested. Which IC50 (MDA-MB-231 cells) did it give?
Answer: > 50 µM

Question: What about the IC50 (RPMI-8226 cells) of the same molecule?
Answer: > 50 µM

Question: What about the IC50 (A549 cells) of the same molecule?
Answer: > 50 µM

Question: What about the IC50 (GES-1 cells) of the same molecule?
Answer: > 50 µM

Question: With `Cc1ccccc1-c1nc(N)nc2c1C1CCC2(C)C1(C)C` (stereo not drawn) [Compound 3j, 8,9,9-Trimethyl-4-(o-tolyl)-5,6,7,8-tetrahydro-5,8-methanoquinazolin-2-amine] as the molecule, how does the IC50 (MDA-MB-231 cells) read?
Answer: 26.2 ± 0.4 µM

Question: And the IC50 (RPMI-8226 cells)?
Answer: > 50 µM

Question: What about the IC50 (A549 cells) of the same molecule?
Answer: 22.54 ± 0.15 µM

Question: And the IC50 (GES-1 cells)?
Answer: > 50 µM

Question: How did the IC50 (MDA-MB-231 cells) turn out when `COc1ccc(-c2nc(N)nc3c2C2CCC3(C)C2(C)C)cc1` (stereo not drawn) [Compound 3o, 4-(4-Methoxyphenyl)-8,9,9-trimethyl-5,6,7,8-tetrahydro-5,8-methanoquinazolin-2-amine] was run?
Answer: > 50 µM

Question: What about the IC50 (RPMI-8226 cells) of the same molecule?
Answer: > 50 µM

Question: And the IC50 (A549 cells)?
Answer: > 50 µM

Question: What about the IC50 (GES-1 cells) of the same molecule?
Answer: > 50 µM

Question: Which results are given for `COc1ccccc1-c1nc(N)nc2c1C1CCC2(C)C1(C)C` (stereo not drawn) [Compound 3m, 4-(2-Methoxyphenyl)-8,9,9-trimethyl-5,6,7,8-tetrahydro-5,8-methanoquinazolin-2-amine]?
Answer: IC50 (MDA-MB-231 cells): > 50 µM; IC50 (RPMI-8226 cells): > 50 µM; IC50 (A549 cells): > 50 µM; IC50 (GES-1 cells): > 50 µM
